CHO parental Ca = counter-screen: ATP calcium response change in parental CHO cells; parental CHO-K1, ATP-induced calcium, Fluo-8 fluorescence; inhibition, % at 5.6 µM; actives 0.63% (n = 330,000); AID 463079;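 active means inhibition above that plate's mean sample inhibition plus 3 SD, cut at about 26% in these data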
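Material – parental CHO cells · Reagent – ATP stimulus · Compound – single nominal dose of 5.6 µM per compound · Detection – Fluo-8 fluorescence · Read-out basis – percent inhibition of calcium signal · Controls – ATP-challenged DMSO wells low, unchallenged DMSO wells high · Repeats – no replicates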
OX1R antag-1 = antagonists of human orexin 1 receptor (OX1R) | OX1R-expressing cells, FRET antagonist read-out | actives 1.8% (n = 330,000) | inhibition, % at 6.6 µM | AID 485270 | O43613; in the data active means inhibition mostly above about 38%, no sharp cut-off; inactive means mostly below about 40%
Target sequence (O43613 whole entry, looked up): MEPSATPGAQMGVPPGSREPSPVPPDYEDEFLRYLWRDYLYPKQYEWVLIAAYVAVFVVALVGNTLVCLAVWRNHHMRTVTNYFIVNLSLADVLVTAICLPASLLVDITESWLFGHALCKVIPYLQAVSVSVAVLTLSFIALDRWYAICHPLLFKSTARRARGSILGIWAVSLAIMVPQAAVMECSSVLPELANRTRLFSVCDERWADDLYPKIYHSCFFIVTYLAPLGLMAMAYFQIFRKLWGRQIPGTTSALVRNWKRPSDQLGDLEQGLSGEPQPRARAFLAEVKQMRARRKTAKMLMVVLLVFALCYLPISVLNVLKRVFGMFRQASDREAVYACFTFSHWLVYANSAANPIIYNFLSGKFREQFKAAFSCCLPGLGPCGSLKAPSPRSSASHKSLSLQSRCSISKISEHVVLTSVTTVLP
GPR7 antag = human neuropeptides B/W receptor 1 antagonism. P48145. GPR7-expressing cells, fluorescence antagonist assay. inhibition, % at 4.4 µM. actives 1.1% (n = 290,000). AID 1861; in the data active means inhibition above about 16%, passing the limit was not always enough;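 further: cells stimulated with the agonist NPW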
OX1R antag-2 = human HCRTR1 antagonism | actives 0.43% (n = 330,000) | CHO/OX1R cells, Fluo-8 calcium fluorescence, orexin A | AID 434989 | O43613 | inhibition, % at 5 µM;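 active means inhibition above its plate's threshold, mean inhibition of all tested compounds on the plate plus 3 SD, cut at about 37% in these data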
GalR3 antagonist = antagonists of human GalR3; actives 0.44% (n = 360,000); O60755; HEK293 GalR3-CNG cAMP membrane potential fluorescence; galR3 body fused to GalR1 C-terminus; inhibition, % at 3 µM;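 active means inhibition above the screen-wide average plus 3 SD, cut at about 13% in these data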;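 further: forskolin and galanin both at EC90 stimulate the cells; cAMP rise reported by CNG channel membrane potential dye signal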
GPR7 antag cf = human GPR7 antagonism, confirmation assay. shares compounds with GPR7 antag. GPR7-expressing cells, calcium fluorescence antagonist mode. inhibition, % at 4.4 µM. actives 52% (n = 2,400); in the data active means inhibition above about 24%;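 further: stimulated with the GPR7 agonist NPW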
MCHR1 antag = counter-screen for GPR7 antagonists: antagonists of human MCHR1; shares compounds with GPR7 antag; MCHR1-expressing cells, fluorescence antagonist assay; inhibition, % at 4.4 µM; actives 62% (n = 2,400); in the data active means inhibition above about 22%
Each line names hits and unclear results; the compound was inactive in the other large screens (follow-up assays come after a bar, where shown). Hits are enriched below; roughly 3.1% of the tested compounds scored in any of these assays.

CSc1nc2ccccc2n1CC(=O)Nc1cc(C(F)(F)F)ccc1N1CCOCC1	GPR7 antag 36.5 | GPR7 antag cf 38.3 | MCHR1 antag 25.8
Cc1ccc(Cn2nnc(C(=O)Nc3cccc(C)c3C)c2N)cc1	GPR7 antag 60.6, OX1R antag-2 37.1 | GPR7 antag cf 77.3 | MCHR1 antag 75.3
O=C(Nc1ccc(Cl)cc1)Nc1nc(-c2sccc2Br)cs1	none
S=C(NCCN1CCCCC1)Nc1ccc(Br)cc1	GPR7 antag 37.7 | GPR7 antag cf inactive | MCHR1 antag inactive
CC(=O)N1CCc2c(sc(NC(=O)c3ccc([N+](=O)[O-])o3)c2C(N)=O)C1	none (no result: CHO parental Ca, OX1R antag-1, GPR7 antag, OX1R antag-2)
COc1ccc(C(=O)c2c(C(F)(F)F)oc3c2C(=O)c2ccccc2C3=O)cc1OC	none
COc1cc(CC2COC(=O)C2Cc2ccc(O)c(OC)c2)ccc1O (configuration not stated)	none (no result: CHO parental Ca, OX1R antag-1, GPR7 antag, OX1R antag-2)
CCCCCCCCN1C(=O)[C@H](CC(=O)N2CCCCC2)C[C@@]2(C(=O)OCC)CCCC=C12	none (no result: CHO parental Ca, OX1R antag-1, GPR7 antag, OX1R antag-2)
N#Cc1c(=O)c2nc(NCCCO)ncc2n2c(=O)c3ccccc3[nH]c12	none
NC(=O)c1cc(-c2ccccc2)nc(N2CCOCC2)n1	none
CC1CN(CC(O)COC(c2ccc(Cl)cc2)c2ccc(Cl)cc2)CC(C)O1 (configuration not stated)	GPR7 antag 21.0 | GPR7 antag cf inactive | MCHR1 antag 40.2
CCN(CC)CCN1C(=O)/C(=C\c2ccc(Cl)c([N+](=O)[O-])c2)SC1=Nc1ccc(OC)cc1	GPR7 antag 45.6 | GPR7 antag cf 74.5 | MCHR1 antag 59.9
Cc1ncnc(N)c1CCCNc1ccccc1	none (no result: CHO parental Ca, OX1R antag-1, GPR7 antag, OX1R antag-2)
CN(C)CCCCOc1ccc(Br)cc1Cl	GPR7 antag 29 | GPR7 antag cf inactive | MCHR1 antag inactive
CS(=O)c1nc(-c2ccc(Br)cc2)cc(-c2ccccc2)c1C#N (configuration not stated)	CHO parental Ca 83.9, GPR7 antag 53.9, OX1R antag-2 81.2 | GPR7 antag cf 97.3 | MCHR1 antag 100.9
CCOC(=O)/C(C#N)=C1/C=CN(C)C(C)=N1	none
CS(=O)(=O)N1CCc2cc(-c3csc(NC(=O)Cc4cccs4)n3)ccc21	GPR7 antag 39 | GPR7 antag cf 69 | MCHR1 antag 83
CCCNC(=O)C1(C)CCN(C(=O)c2cc(F)cc(F)c2)C1 (configuration not stated)	none (no result: CHO parental Ca, OX1R antag-1, GPR7 antag, OX1R antag-2)
COc1ccccc1N1CCN(C(c2ccc(F)cc2)c2nnnn2C(C)C)CC1 (configuration not stated)	GPR7 antag 43.0 (no result: CHO parental Ca, OX1R antag-1, OX1R antag-2) | GPR7 antag cf inactive | MCHR1 antag inactive
COc1ccc(OC)c(N(C(=O)c2ccco2)C(C(=O)NC2CCCC2)c2cc(OC)c(OC)c(OC)c2)c1 (configuration not stated)	GPR7 antag 32 | GPR7 antag cf inactive | MCHR1 antag inactive
COc1ccc(C(=O)NCc2nnc(SCC(=O)NCCc3ccccc3)o2)cc1	GPR7 antag 24 | GPR7 antag cf inactive | MCHR1 antag inactive
Cc1cccc(C(=O)NC(=S)NNC(=O)c2ccc(Cl)cc2)c1	CHO parental Ca 64.4, GPR7 antag 32.0, OX1R antag-2 74.7 | GPR7 antag cf 57.6 | MCHR1 antag 50.5
CCN(c1ccccc1)S(=O)(=O)c1ccc(C(=O)N(CCCN(C)C)c2nc3c(C)cccc3s2)cc1	GPR7 antag 28.6 | GPR7 antag cf 53.4 | MCHR1 antag 52.1
NC(=O)CN1CCOCCOCCOCCOCCOCC1	none
Cc1ccc(S(=O)(=O)N2CCCCC2)cc1C(=O)N(C)CCOc1ccccc1	GPR7 antag 23 | GPR7 antag cf inactive | MCHR1 antag 22
CCOC(=O)Cn1cc(/C=N/NC(=O)c2cc3ccccc3o2)c2ccccc21	GPR7 antag 26 | GPR7 antag cf inactive | MCHR1 antag 28
COc1ccc(C)c2sc(N(CCN(C)C)C(=O)/C=C/c3cccs3)nc12	GPR7 antag 28.7 | GPR7 antag cf 38.3 | MCHR1 antag 38.2
COc1cc(CNCc2ccccn2)ccc1OCc1ccc(Cl)c(Cl)c1	GPR7 antag 24 | GPR7 antag cf inactive | MCHR1 antag 68
CC(C)C[C@H]1CN=C(Nc2ccccc2)N1CCCC1CCCC1	GPR7 antag 46 | GPR7 antag cf 49 | MCHR1 antag 36
COc1ccccc1S(=O)(=O)N(C)C[C@H]1OCc2cnnn2CCCC(=O)N([C@@H](C)CO)C[C@@H]1C	none (no result: CHO parental Ca, OX1R antag-1, GPR7 antag, OX1R antag-2)
Clc1ccc(Cn2ncc3c(N4CCCCC4)ncnc32)cc1	none
COc1ccc(C(OCC(O)CNCCc2ccccc2)c2ccc(OC)cc2)cc1 (configuration not stated)	GPR7 antag 61.3 (no result: CHO parental Ca, OX1R antag-1, OX1R antag-2) | GPR7 antag cf 34.6 | MCHR1 antag 53.2
CC1=CC2=NC(=O)/C(=C\c3cc(C)n(-c4ccccc4F)c3C)C(=N)N2O1	none
CCOc1ccc(-n2c(-c3ccc(OC)cc3)c[n+]3c2CCCCC3)cc1	GPR7 antag 36.4, GalR3 antagonist 55.6 | GPR7 antag cf 55.1 | MCHR1 antag 48.7
COc1ccc(N(CC(=O)NCc2ccc(Cl)cc2)S(=O)(=O)c2ccccc2[N+](=O)[O-])c(OC)c1	GPR7 antag 37.4 | GPR7 antag cf 34.0 | MCHR1 antag 37.6
Cc1ccc(-c2cc(C(=O)N/N=C/c3c[nH]c4ccccc34)[nH]n2)cc1	GPR7 antag 33.5 (no result: CHO parental Ca, OX1R antag-1, OX1R antag-2) | GPR7 antag cf inactive | MCHR1 antag 35.0
CC(C)(C)N(NC(=O)c1ccccc1)C(=O)c1cccc(C(=O)N(NC(=O)c2ccccc2)C(C)(C)C)c1	GPR7 antag 41.9 | GPR7 antag cf 31.2 | MCHR1 antag 22.9
Cc1ccc(S(=O)(=O)N2[C@H](CC(=O)c3ccccc3)OC[C@@H]2C(C)C)cc1	none (no result: CHO parental Ca, OX1R antag-1, GPR7 antag, OX1R antag-2)
CCc1ccc(Cn2nnc(C(=O)NCc3ccccc3OC)c2N)cc1	GPR7 antag 24.8 | GPR7 antag cf inactive | MCHR1 antag inactive
C[C@@H]1CN([C@@H](C)CO)C(=O)CCCn2nncc2CO[C@@H]1CN(C)S(=O)(=O)c1ccc(C#N)cc1	none (no result: CHO parental Ca, OX1R antag-1, GPR7 antag, OX1R antag-2)
O=S(=O)(c1ccc(OCC(O)CN2CCN(c3ccccc3)CC2)cc1)N1CCOCC1 (configuration not stated)	GPR7 antag 25 | GPR7 antag cf inactive | MCHR1 antag inactive
CC(C)CNc1ncnc2c1cnn2Cc1ccccc1Cl	GPR7 antag 38.3 | GPR7 antag cf 35.7 | MCHR1 antag 24.1
